# Laboratory results taken from PubChem BioAssay AID1242 (PCMD, 2008).
# In all, about 120,000 compounds went through this assay and about 20 (0.02%) were called active.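 How the source made its calls: active means inhibition above 30.3% in the primary screen of four-compound pools, then above 30% when the compound was retested; inconclusive means passed the primary limit but could not be retested; inactive means the rest.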 This excerpt belongs to a sample that is enriched for actives.
# Test: Candida albicans biofilm persister killing – 4-compound mixtures, primary screen (AID 1242);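 further: compounds exposed to preformed 24 h biofilms for 48 h; 0% = untreated biofilm control and 100% = clotrimazole plus chlorhexidine kill blank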
# Details: C. albicans biofilm persisters + clotrimazole, fluorescence viability, primary screen in compound mixtures, stronger effect = higher value
# Outline: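 Assay system: C. albicans biofilms / Medium: RPMI/MOPS medium, pH 7.0 / Schedule: biofilm formation 24 h, compound exposure 48 h, 37 °C / Measured by: Alamar Blue fluorescence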
# [1] = measured here: individual compound retest, at 61 µM
compound,measurement,setting,value
COc1ccc(C)cc1NC(=O)NCc1ccccn1,inhibition,at 7.6 µM unless noted,16.2% (inactive)
CC(/C=C/c1ccco1)=N/NC(=O)C1COc2ccccc2O1 (stereo not given),inhibition,at 7.6 µM unless noted,16.1% (inactive)
COc1ccc(-n2c(C)nn(CC3CC3)c2=O)cc1,inhibition,at 7.6 µM unless noted,-10.4% (inactive)
Cc1ccnc2nc(C(=O)OCC(=O)N(CC(C)C)CC(C)C)nn12,inhibition,at 7.6 µM unless noted,6.65% (inactive)
CNC(=S)N1CCC(NC(=O)C(Cc2ccc(F)cc2)NC(C)=O)CC1 (stereo not given),inhibition,at 7.6 µM unless noted,5.74% (inactive)
COc1ccc(CC(=O)NCc2nnc(SCC(=O)Nc3nccs3)n2C)cc1,inhibition,at 7.6 µM unless noted,7.45% (inactive)
CCOC(=O)CN/C=C(\C#N)c1ccc(F)cc1,inhibition,at 7.6 µM unless noted,12.8% (inactive)
O=C(Nc1ccc(Cl)cc1)/C(=C1\CCCN1)[N+](=O)[O-],inhibition,at 7.6 µM unless noted,18.1% (inactive)
O=C(CSc1nnc(SCc2ccc(F)cc2)s1)Nc1ccc(C(=O)O)cc1,inhibition,at 7.6 µM unless noted,12.3% (inactive)
COC(=O)c1nn(-c2cccc(Cl)c2)ccc1=O,inhibition,at 7.6 µM unless noted,12.6% (inactive)
CCOC(=O)CCNC(=O)N1CCCC(C(=O)c2ccccc2SC)C1 (stereo not given),inhibition,at 7.6 µM unless noted,27% (inactive)
CN1C=CC=C/C1=C1\SC(=S)N(Cc2ccccc2)C1=O,inhibition,at 7.6 µM unless noted,20.5% (inactive)
COCCN1C2=C(COC(C)(C)C2)C(=S)NC1c1ccccc1 (stereo not given),inhibition,at 7.6 µM unless noted,14% (inactive)
CC(=O)NCC(=O)N1CCCC(C(=O)c2ccc3c4c(cccc24)CC3)C1 (stereo not given),inhibition,at 7.6 µM unless noted,0.67% (inactive)
CC(=O)NC(NC(=S)Nc1c(C)n(C)n(-c2ccccc2)c1=O)C(Cl)(Cl)Cl (stereo not given),inhibition,at 7.6 µM unless noted,12% (inactive)
COc1ccc(/C=C/CN2CCCC(C(=O)c3cc(F)ccc3F)C2)cc1 (stereo not given),inhibition,at 7.6 µM unless noted,8.39% (inactive)
C/C=N/N(c1ccccc1)c1ccccc1,inhibition,at 7.6 µM unless noted,26.1% (inactive)
O=C(Nc1ccccc1C(=O)O)c1cc(S(=O)(=O)N2CCCCC2)cs1,inhibition,at 7.6 µM unless noted,-7.15% (inactive)
O=C(Nc1ccc(S(=O)(=O)Nc2nccs2)cc1)c1cc(=O)[nH]c2ccccc12,inhibition,at 7.6 µM unless noted,21.7% (inactive)
O=C(Cc1ccc(Cl)cc1)NCc1nc(-c2ccccc2)no1,inhibition,at 7.6 µM unless noted,11.6% (inactive)
COC(=O)C1=C(C(=O)OC)C(c2cc([N+](=O)[O-])ccc2O)c2sc(=O)[nH]c2S1 (stereo not given),inhibition,at 7.6 µM unless noted,12.9% (inactive)
COc1ccc(C2CC(c3cccs3)=NN2C(=O)CSc2nnc(N)s2)cc1OC (stereo not given),inhibition,at 7.6 µM unless noted,2.04% (inactive)
Cc1ccc(Cl)cc1NC(=O)COC(=O)CC(C)(C)C,inhibition,at 7.6 µM unless noted,18.1% (inactive)
CC(C)(C)OC(=O)NCCCCCC(=O)N/N=C/c1coc2ccccc2c1=O,inhibition,at 7.6 µM unless noted,21.8% (inactive)
CCC(C)(C)NC(=O)CN(Cc1cccs1)C(=O)CNS(=O)(=O)c1ccc(F)cc1,inhibition,at 7.6 µM unless noted,7.21% (inactive)
COc1cccc2c(N/N=C/c3ccco3)cc(C)nc12,inhibition,at 7.6 µM unless noted,8.66% (inactive)
COc1cccc(C2Nc3cccc4cccc(c34)N2)c1,inhibition,at 7.6 µM unless noted,25.2% (inactive)
O=C(NC1CCCCC1)c1cc(C2CC2)on1,inhibition,at 7.6 µM unless noted,7.38% (inactive)
CCCCC(NC(=O)c1cccc(Br)c1)C(=O)O (stereo not given),inhibition,at 7.6 µM unless noted,22.6% (inactive)
CCOC(=O)c1cc(-c2ccc(F)cc2)n(CC(=O)NCc2ccccn2)c1C,inhibition,at 7.6 µM unless noted,14% (inactive)
CCN1/C(=C\c2ccc3ccccc3[n+]2CC)Sc2cc(C)ccc21,inhibition,at 7.6 µM,31.3% (active)
same,inhibition,[1],72.3%
CCC(=O)/C=C1\Sc2ccccc2N1CC,inhibition,at 7.6 µM unless noted,17% (inactive)
CCN1/C(=C/c2ccc3ccc(C)cc3[n+]2CC)Sc2ccccc21,inhibition,at 7.6 µM unless noted,9.78% (inactive)
C#CCNc1ccc(C(=O)OCC)cc1,inhibition,at 7.6 µM unless noted,15.4% (inactive)
CC1CC(C)CN(CCC(=O)Nc2ccc3c(c2)CCC3)C1 (stereo not given),inhibition,at 7.6 µM unless noted,16.6% (inactive)
C=CCN1CC(C)/C(=N\O)CC1C (stereo not given),inhibition,at 7.6 µM unless noted,26.7% (inactive)
O=C(NCCCN1CCOCC1)c1ccccc1NS(=O)(=O)c1ccc(Br)cc1,inhibition,at 7.6 µM unless noted,20.1% (inactive)
CC(OC(=O)c1ccccc1OCc1ccc(Cl)cc1)C(N)=O (stereo not given),inhibition,at 7.6 µM unless noted,9.56% (inactive)
COc1ccc(NC(=O)CSc2nc(C)cs2)cc1,inhibition,at 7.6 µM unless noted,-9.15% (inactive)
Cc1ccc2cc(/C=N/NC(=O)[C@@H]3CCCN3)c(Cl)nc2c1,inhibition,at 7.6 µM,36% (inactive)
same,inhibition,[1],-44.1%
COc1ccc(C(=O)N/N=C(\C)CC(=O)Nc2ccc(Cl)cn2)cc1,inhibition,at 7.6 µM unless noted,14.5% (inactive)
CC(C)Cc1nc(Cl)c(C#N)c2c1CCC2,inhibition,at 7.6 µM unless noted,20.6% (inactive)
Cc1nc(N)[nH]c(=O)c1Oc1cccc(C(F)(F)F)c1,inhibition,at 7.6 µM unless noted,25.2% (inactive)
CCn1ccnc1CN1CCCC(C(=O)c2ccc3c4c(cccc24)CC3)C1 (stereo not given),inhibition,at 7.6 µM unless noted,13.8% (inactive)
CC(=O)Nc1ccc(S(=O)(=O)Nc2nccc(/C=C/c3ccccc3F)n2)cc1,inhibition,at 7.6 µM unless noted,25.1% (inactive)
COc1ccc(CCNC(=O)C(=O)NCc2ccccc2C)cc1OC,inhibition,at 7.6 µM unless noted,25.3% (inactive)
COCCNc1nc(-c2ccccc2)nc2c1oc1ccccc12,inhibition,at 7.6 µM unless noted,17.2% (inactive)
O=C(NCC1CCCO1)c1ccccc1-c1nc(-c2ccccc2Cl)no1 (stereo not given),inhibition,at 7.6 µM unless noted,16.1% (inactive)
Cc1cc(NC(=O)CSCc2ccccc2C)no1,inhibition,at 7.6 µM unless noted,13.5% (inactive)
O=C(NCCCN1CCOCC1)c1ccc([N+](=O)[O-])cc1[N+](=O)[O-],inhibition,at 7.6 µM unless noted,15.2% (inactive)
O=C(NCCN1CCOCC1)Nc1cccc(Cl)c1,inhibition,at 7.6 µM unless noted,20.6% (inactive)
O=C(CCC(=O)N1CCCC1)Nc1ccc([N+](=O)[O-])cc1,inhibition,at 7.6 µM unless noted,11.9% (inactive)
COc1ccc(Cn2c(O)c(/C=C3/C=CC=N3)c(=O)[nH]c2=O)cc1,inhibition,at 7.6 µM unless noted,11.9% (inactive)
